From paper PMC6287413 (Drug Design, Development and Therapy, 2018)
Where a SMILES comes first, the peptide text is derived from it.

Biological target: T1, PTP1B (Homo sapiens, UniProt P18031)
T1 sequence (P18031 1-435): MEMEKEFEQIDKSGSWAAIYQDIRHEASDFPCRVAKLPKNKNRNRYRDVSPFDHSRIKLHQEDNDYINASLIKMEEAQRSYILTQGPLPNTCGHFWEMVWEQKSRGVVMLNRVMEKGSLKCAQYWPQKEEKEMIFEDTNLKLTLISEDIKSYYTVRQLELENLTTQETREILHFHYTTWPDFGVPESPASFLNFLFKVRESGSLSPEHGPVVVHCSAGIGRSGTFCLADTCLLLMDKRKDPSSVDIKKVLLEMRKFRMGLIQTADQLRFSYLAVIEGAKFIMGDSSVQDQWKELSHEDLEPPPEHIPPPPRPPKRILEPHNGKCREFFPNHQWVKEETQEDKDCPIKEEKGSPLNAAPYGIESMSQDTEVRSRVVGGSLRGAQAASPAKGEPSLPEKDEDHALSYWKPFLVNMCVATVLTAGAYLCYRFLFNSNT
Assay: Inhibitory activity analysis with recombinant PTP1B phosphatase
Type: biochemical
In short: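 Recombinant phosphatase at 1.5 µg/mL […] final in 10 mM HEPES, pH 7.4. Each enzyme was left untreated (control) or treated with peptide solutions over a range of concentrations and incubation times, at 37°C. Para-nitrophenyl phosphate (2 mM) was the chromogenic substrate, read at 405 nm. Every experiment was run three or more times.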

Compound	IC50
N[C@@H](CC(=O)O)C(=O)N[C@@H](Cc1ccccc1)C(=O)O [Asp-Phe] (H-Asp-Phe-OH)	52.6 ± 3.7 µM
N[C@@H](Cc1ccccc1)C(=O)N[C@@H](Cc1ccccc1)C(=O)N[C@@H](CC(=O)O)C(=O)O [Phe-Phe-Asp] (H-Phe-Phe-Asp-OH)	104 ± 15.9 µM
N[C@@H](Cc1ccccc1)C(=O)N[C@@H](CC(=O)O)C(=O)N[C@@H](Cc1ccccc1)C(=O)O [Phe-Asp-Phe] (H-Phe-Asp-Phe-OH)	255 ± 29.4 µM
N[C@@H](Cc1ccccc1)C(=O)N[C@@H](CC(=O)O)C(=O)O [Phe-Asp] (H-Phe-Asp-OH)	52.1 ± 1.4 µM
